Published values collected from several papers.
Compare with care: the assays were run in different laboratories.
Target: Serine/threonine-protein kinase Nek2 (NEK2, Homo sapiens, UniProt P51955)
One construct used (P51955 1-445): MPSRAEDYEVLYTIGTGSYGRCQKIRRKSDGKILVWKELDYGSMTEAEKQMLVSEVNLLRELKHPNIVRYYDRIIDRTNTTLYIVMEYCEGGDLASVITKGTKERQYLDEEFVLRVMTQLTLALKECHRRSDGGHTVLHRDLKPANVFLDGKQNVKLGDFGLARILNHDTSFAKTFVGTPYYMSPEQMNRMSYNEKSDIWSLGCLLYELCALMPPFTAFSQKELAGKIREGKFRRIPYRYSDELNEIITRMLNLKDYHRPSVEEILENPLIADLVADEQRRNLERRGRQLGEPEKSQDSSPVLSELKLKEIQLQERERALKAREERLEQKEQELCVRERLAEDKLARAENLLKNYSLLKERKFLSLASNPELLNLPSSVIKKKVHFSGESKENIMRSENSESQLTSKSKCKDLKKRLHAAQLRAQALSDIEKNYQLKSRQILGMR

With `c1cnn2ncc(-c3ccnc(N4CCC45COC5)n3)c2c1` the remaining binding was 95% (binding; 1 µM).
`CC(=O)N1CCC(c2ccc(C(=O)NC(=N)N)cc2C(F)(F)F)CC1` has a remaining binding of 100% (cell-free assay, competition with immobilised ligand; 1 µM).
For `O=C(c1ccc(Nc2nccc(-c3cc4ccccc4s3)n2)cc1)N1CCC(N2CCCC2)CC1`, the remaining binding was 95% (binding, competition with immobilised ligand; 1 µM).
With `Nc1ncc2c(n1)-c1c([nH]c3ccc(C#CC4CC4)cc13)CCCC2` the remaining binding was 87% (binding, competition with immobilised ligand; 1 µM).
`COc1cnc(Nc2cccc(S(N)(=O)=O)c2)nc1N1CCN(c2ccccc2)CC1` has a remaining binding of 97% (binding, competition with immobilised ligand; 1 µM).
The remaining binding of `CN(c1nccc(-c2cnn3ncccc23)n1)C1CC1` is reported as 100% (binding; 1 µM).
`FC(F)(F)Oc1cccc(-c2cnc3ccc(-c4ccncc4)nn23)c1` gave a remaining binding of 74% (cell-free assay, competition with immobilised ligand; 5 µM).
`CC1=C(C#N)C(c2ccc3c(c2)c(NC(=O)c2ccccc2C)nn3C)C(C#N)=C(C)N1` gave a remaining binding of 100% (cell-free assay, competition with immobilised ligand; 1 µM).
For `CN(C)c1nccc(-c2cnn3ncccc23)n1`, the remaining binding was 100% (binding; 1 µM).
The remaining binding of `O=C(c1ccc(Nc2ncc(Cl)c(-c3cc4ccccc4s3)n2)cc1)N1CCC(N2CCCC2)CC1` is reported as 83% (binding, competition with immobilised ligand; 1 µM).
`C[C@@H]1CCN(c2nccc(-c3cnn4ncccc34)n2)C1` has a remaining binding of 87% (binding; 1 µM).
For `COCCOc1nc(-c2ccc(Cl)nc2)nc2c1CN(C(=O)c1ncn3ccccc13)CC2`, the remaining binding was 100% (cell-free assay, competition with immobilised ligand; 0.1 µM).
The remaining binding of `O=C(NCC1CCOCC1)c1n[nH]cc1NC(=O)c1c(F)cccc1F` is reported as 87% (binding, competition with immobilised ligand; 1 µM).
With `O=C(N[C@H]1CCCCC/C=C\C2C[C@@]2(C(=O)O)NC(=O)[C@@H]2C[C@@H](Oc3ccncc3)CN2C1=O)OC1CCCC1` (some centres unmarked) the remaining binding was 94% (binding, competition with immobilised ligand; 1 µM).
For `N[C@H]1CCN(c2nccc(-c3cnn4ncccc34)n2)C1`, the remaining binding was 100% (binding; 1 µM).
`C[C@H](c1ccnc(Nc2nc3ccc(-c4cc(N(C)C)ncn4)cc3[nH]2)c1)N1CCN(C(=O)CC(F)(F)F)CC1` gave a remaining binding of 100% (cell-free assay, competition with immobilised ligand; 0.1 µM).
With `COc1ccnn2ncc(-c3ccnc(N(C)C)n3)c12` the remaining binding was 92% (binding; 1 µM).
`O=C(NCCCC1CCCCC1)c1ccc(CNC(=O)c2cnn(-c3ccccc3)c2C(F)(F)F)cc1` gave a remaining binding of 100% (cell-free assay, competition with immobilised ligand; 0.1 µM).
`c1cncc(-c2cccc(Nc3nccc(NC4CCCCC4)n3)c2)c1` has a remaining binding of 97% (binding, competition with immobilised ligand; 10 µM).
For `C[C@@H](c1ccc(-n2cnc3c(N)ncnc32)cc1)N1CCc2nn(C)c(Cc3ccccc3)c2C1=O`, the remaining binding was 89% (binding, competition with immobilised ligand; 0.1 µM).
